Measurements from ChEMBL document CHEMBL1821705 (J Med Chem, 2011).
Each block holds one compound with its values, some of them ahead of it.

Experiments:
[1] = target: Vascular endothelial growth factor receptor 2 (Homo sapiens, UniProt P35968); test: Inhibition of KDR activity by TR-FRET assay
KARPAS-299 [2] = test: cells; settings: Homo sapiens, KARPAS-299, 96 h
[3] = target: Hepatocyte growth factor receptor (Homo sapiens, UniProt P08581); test: Inhibition of MET activity by TR-FRET assay
[4] = Clearance in mouse liver microsome at 1 uM after 30 mins by LC/MS analysis in the presence of NADPH; format: ADME; settings: liver microsomes
Method in brief: (§1)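 Compound at 1 μM incubated with human or mouse liver microsomes (0.5 mg protein/mL) in 50 mM phosphate buffer pH 7.4 with 1 mM NADPH, 37 °C, 30 min. Stopped with acetonitrile, centrifuged. Remaining compound in the supernatant quantified by LC/MS.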

[5] = Clearance in human liver microsome at 1 uM after 30 mins by LC/MS analysis in the presence of NADPH; format: ADME; settings: liver microsomes; method in brief: as §1
[6] = target: Mast/stem cell growth factor receptor Kit (Homo sapiens, UniProt P10721); test: Inhibition of KIT activity by TR-FRET assay
Mast/stem cell growth factor receptor Kit, sequence (P10721 whole entry): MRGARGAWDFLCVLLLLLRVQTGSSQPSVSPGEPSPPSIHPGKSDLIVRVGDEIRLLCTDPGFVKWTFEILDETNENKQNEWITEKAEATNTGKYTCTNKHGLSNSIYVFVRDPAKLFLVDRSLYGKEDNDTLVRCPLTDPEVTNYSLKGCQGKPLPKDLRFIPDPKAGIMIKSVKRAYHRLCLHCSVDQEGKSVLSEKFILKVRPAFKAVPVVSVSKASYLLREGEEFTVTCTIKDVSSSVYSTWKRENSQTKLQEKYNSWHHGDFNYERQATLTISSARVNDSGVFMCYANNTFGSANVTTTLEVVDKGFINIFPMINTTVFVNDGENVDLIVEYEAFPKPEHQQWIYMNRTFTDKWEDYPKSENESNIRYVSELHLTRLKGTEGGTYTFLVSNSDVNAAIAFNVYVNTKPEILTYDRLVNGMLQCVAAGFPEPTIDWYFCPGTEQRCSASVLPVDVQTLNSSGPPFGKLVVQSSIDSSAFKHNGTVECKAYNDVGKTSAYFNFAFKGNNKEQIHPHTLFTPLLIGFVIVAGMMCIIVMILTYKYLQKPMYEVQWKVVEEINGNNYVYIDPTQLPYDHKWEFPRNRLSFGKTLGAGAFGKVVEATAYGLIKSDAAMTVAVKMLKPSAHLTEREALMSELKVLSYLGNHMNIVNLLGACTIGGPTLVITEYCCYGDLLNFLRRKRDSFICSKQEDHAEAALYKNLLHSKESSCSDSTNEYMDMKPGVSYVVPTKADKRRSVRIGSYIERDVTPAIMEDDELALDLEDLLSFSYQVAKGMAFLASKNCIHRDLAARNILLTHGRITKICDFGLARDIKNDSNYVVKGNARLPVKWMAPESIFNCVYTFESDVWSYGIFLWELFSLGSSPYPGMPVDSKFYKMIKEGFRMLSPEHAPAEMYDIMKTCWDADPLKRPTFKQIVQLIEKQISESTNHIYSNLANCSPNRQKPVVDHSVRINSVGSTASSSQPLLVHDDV

[7] = target: ALK tyrosine kinase receptor (Homo sapiens, UniProt Q9UM73)
ALK tyrosine kinase receptor, sequence (Q9UM73 whole entry): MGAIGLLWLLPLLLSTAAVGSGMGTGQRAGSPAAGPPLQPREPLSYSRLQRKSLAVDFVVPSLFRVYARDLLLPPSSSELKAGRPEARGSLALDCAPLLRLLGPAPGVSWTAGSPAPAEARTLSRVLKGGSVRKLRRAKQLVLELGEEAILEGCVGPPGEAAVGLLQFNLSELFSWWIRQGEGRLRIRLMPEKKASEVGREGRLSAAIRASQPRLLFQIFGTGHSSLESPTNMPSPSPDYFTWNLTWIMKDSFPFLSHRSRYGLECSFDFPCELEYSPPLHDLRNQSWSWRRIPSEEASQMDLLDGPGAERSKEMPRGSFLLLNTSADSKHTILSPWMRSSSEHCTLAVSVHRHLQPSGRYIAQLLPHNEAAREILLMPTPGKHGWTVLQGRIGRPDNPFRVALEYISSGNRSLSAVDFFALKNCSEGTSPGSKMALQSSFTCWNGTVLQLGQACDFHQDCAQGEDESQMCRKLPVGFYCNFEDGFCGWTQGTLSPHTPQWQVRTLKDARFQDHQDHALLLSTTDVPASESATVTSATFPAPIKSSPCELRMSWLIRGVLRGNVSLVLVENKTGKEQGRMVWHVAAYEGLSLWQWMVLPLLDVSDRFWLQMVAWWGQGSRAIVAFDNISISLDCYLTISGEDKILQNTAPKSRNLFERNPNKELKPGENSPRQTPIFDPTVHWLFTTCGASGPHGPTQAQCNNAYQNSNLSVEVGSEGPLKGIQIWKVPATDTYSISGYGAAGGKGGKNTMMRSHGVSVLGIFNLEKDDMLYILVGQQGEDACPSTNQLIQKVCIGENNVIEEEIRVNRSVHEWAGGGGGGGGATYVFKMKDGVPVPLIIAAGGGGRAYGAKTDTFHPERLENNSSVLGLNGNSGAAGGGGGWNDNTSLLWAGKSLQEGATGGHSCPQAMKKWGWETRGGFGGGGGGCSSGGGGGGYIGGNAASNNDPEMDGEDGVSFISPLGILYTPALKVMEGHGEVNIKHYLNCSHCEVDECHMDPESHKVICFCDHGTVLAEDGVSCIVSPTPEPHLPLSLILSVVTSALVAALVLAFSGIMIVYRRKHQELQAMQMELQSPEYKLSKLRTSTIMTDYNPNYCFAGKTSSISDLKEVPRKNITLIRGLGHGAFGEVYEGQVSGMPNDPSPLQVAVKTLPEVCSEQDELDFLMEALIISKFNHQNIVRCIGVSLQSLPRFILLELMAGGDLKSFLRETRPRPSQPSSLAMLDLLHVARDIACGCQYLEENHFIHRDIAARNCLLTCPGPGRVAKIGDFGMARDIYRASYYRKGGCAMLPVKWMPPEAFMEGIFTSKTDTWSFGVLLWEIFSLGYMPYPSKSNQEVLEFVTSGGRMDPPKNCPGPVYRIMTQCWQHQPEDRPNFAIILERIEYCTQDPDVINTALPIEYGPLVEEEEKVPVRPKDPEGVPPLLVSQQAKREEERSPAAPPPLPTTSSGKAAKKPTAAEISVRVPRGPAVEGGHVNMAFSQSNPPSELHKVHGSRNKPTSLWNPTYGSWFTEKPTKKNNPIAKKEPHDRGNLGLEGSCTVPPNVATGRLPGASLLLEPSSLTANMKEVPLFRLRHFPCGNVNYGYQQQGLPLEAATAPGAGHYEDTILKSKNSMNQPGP

[8] = target: RAC-alpha serine/threonine-protein kinase (Homo sapiens, UniProt P31749); test: Inhibition of AKT1 activity by fluorescence polarization assay
RAC-alpha serine/threonine-protein kinase, sequence (P31749 whole entry): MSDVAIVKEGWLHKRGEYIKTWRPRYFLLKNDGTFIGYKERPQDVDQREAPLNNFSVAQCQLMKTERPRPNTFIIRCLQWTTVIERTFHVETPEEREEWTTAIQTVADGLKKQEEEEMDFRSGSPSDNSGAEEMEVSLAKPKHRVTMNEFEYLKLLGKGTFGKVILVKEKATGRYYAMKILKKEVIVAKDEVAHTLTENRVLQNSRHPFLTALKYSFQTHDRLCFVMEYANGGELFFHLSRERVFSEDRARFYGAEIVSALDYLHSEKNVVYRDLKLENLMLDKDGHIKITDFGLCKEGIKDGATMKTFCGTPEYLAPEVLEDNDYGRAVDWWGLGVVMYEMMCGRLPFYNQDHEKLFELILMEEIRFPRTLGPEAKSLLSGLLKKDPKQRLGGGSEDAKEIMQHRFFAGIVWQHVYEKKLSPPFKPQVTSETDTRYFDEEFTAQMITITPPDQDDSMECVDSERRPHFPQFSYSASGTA

[9] = Half-life in cynomolgus monkey at 0.5 mg/kg, iv; format: ADME, organism-based, Macaca fascicularis; parameters: dose 0.5 mg/kg, route intravenous; settings: in vivo
Method in brief: (§2)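 Fasted cynomolgus monkeys, n = 2 per route, given 0.5 mg/kg po or iv in 20% EtOH, 10% Cremophor EL, 15% PEG400, 15% HPCD, 0.02 mol/L HCl in water. Heparinized blood taken at 0.08–48 h (iv) or 0.50–48 h (po). Plasma stored at −80 °C, analyzed by LC-MS/MS. Parameters from noncompartmental analysis.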

KARPAS-299 [10] = test: Antitumor activity against human KARPAS299 xenografted in po dosed SCID mouse assessed as decrease in tumor volume; format: functional, organism-based
Method in brief: (§3)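 KARPAS-299 grown as sc tumors in SCID mice. Dosing started when tumors reached about 200 mm³, with four mice per group randomized. Vehicle or compound given by oral sonde once daily for 11 days; vehicle 10% DMSO, 10% Cremophor EL, 15% PEG400, 15% HPCD. Tumor volume taken as (L × W²)/2, measured twice weekly. TGI = [1 − (T − T₀)/(C − C₀)] × 100.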

[11] = AUC in cynomolgus monkey at 0.5 mg/kg, po; format: ADME, organism-based, Macaca fascicularis; parameters: dose 0.5 mg/kg, route oral; settings: plasma; method in brief: as §2
[12] = Cmax in cynomolgus monkey at 0.5 mg/kg, po; format: ADME, organism-based, Macaca fascicularis; parameters: dose 0.5 mg/kg, route oral; settings: in vivo; method in brief: as §2
[13] = target: RAF proto-oncogene serine/threonine-protein kinase (Homo sapiens, UniProt P04049); test: Inhibition of Raf-1 activity assessed as MEK1/2 phosphorylation
Method in brief: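 Raf-1 activity read as phosphorylation of MEK1/2, detected with europium-labelled anti-phospho-MEK1/2 (Ser217/221) antibody.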

[14] = target: Insulin-like growth factor 1 receptor (Homo sapiens, UniProt P08069); test: Inhibition of IGF1R activity by TR-FRET assay
[15] = Volume of distribution at steady state in cynomolgus monkey at 0.5 mg/kg, iv; format: ADME, organism-based, Macaca fascicularis; parameters: dose 0.5 mg/kg, route intravenous; settings: in vivo, read-out: Vdss; method in brief: as §2
[16] = target: Proto-oncogene tyrosine-protein kinase Src (Homo sapiens, UniProt P12931); test: Inhibition of SRC activity by TR-FRET assay
[17] = target: Fibroblast growth factor receptor 2 (Homo sapiens, UniProt P21802); test: Inhibition of FGFR2 activity by TR-FRET assay
[18] = target: Protein kinase C alpha type (Homo sapiens, UniProt P17252); test: Inhibition of PKCA activity by fluorescence polarization assay
KARPAS-299 [19] = test: Antitumor activity against human KARPAS299 xenografted in SCID mouse assessed as tumor growth inhibition at 2 mg/kg, po administered for 11 days after 8 days of tumor implantation; format: functional; settings: read-out: TGI; method in brief: as §3
[20] = target: T1, Protein kinase C beta type (Homo sapiens, UniProt P05771); test: Inhibition of PKCb1 activity by fluorescence polarization assay
T1 sequence (P05771 whole entry): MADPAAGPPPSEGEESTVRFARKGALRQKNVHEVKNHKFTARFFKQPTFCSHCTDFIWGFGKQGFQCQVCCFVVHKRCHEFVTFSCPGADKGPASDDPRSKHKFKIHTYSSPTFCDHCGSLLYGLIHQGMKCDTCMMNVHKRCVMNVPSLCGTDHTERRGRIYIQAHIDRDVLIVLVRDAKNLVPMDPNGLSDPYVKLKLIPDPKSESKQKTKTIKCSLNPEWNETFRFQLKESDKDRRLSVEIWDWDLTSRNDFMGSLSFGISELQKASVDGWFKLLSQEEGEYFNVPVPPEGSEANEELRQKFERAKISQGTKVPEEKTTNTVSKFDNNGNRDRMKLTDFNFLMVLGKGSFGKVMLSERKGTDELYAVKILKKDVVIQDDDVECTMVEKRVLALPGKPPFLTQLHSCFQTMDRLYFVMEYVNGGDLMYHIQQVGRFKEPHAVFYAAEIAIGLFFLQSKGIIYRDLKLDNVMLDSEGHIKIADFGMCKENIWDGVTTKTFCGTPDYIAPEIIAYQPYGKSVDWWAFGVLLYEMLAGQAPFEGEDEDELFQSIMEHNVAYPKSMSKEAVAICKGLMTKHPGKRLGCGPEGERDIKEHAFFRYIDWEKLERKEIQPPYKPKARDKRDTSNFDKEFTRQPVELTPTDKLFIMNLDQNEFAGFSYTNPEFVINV

[21] = target: Receptor tyrosine-protein kinase erbB-2 (Homo sapiens, UniProt P04626); test: Inhibition of HER2 activity by TR-FRET assay
[22] = Total clearance in cynomolgus monkey at 0.5 mg/kg, iv; format: ADME, organism-based, Macaca fascicularis; parameters: dose 0.5 mg/kg, route intravenous; settings: in vivo; method in brief: as §2
[23] = Half-life in cynomolgus monkey at 0.5 mg/kg, po; format: ADME, organism-based, Macaca fascicularis; parameters: dose 0.5 mg/kg, route oral; settings: in vivo; method in brief: as §2
Aurora kinase A = target: T2, Aurora kinase A (Homo sapiens, UniProt O14965); test: Inhibition of Aurora-A activity by fluorescence polarization assay
T2 sequence (O14965 whole entry): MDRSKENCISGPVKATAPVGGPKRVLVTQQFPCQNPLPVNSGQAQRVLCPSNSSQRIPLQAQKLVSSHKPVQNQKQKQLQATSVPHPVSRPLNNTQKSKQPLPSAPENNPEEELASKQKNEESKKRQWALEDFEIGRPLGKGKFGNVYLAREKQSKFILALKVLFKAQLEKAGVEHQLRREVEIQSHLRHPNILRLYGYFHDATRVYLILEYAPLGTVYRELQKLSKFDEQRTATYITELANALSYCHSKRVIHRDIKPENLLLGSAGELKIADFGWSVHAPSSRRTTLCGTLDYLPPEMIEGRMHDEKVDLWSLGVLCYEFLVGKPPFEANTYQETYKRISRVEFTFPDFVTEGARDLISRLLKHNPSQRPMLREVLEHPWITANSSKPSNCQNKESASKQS

[24] = target: T1, Protein kinase C beta type; test: Inhibition of PKCb2 activity by fluorescence polarization assay
[25] = target: Tyrosine-protein kinase ABL1 (Homo sapiens, UniProt P00519); test: Inhibition of ABL activity by TR-FRET assay
[26] = Oral bioavailability in cynomolgus monkey at 0.5 mg/kg; format: ADME, organism-based, Macaca fascicularis; settings: in vivo; method in brief: as §2
Insulin receptor = Insulin receptor (Homo sapiens, UniProt P06213); test: Inhibition of INSR activity by TR-FRET assay
KARPAS-299 [27] = test: Antitumor activity against human KARPAS299 xenografted in SCID mouse assessed as tumor growth inhibition at 20 mg/kg, po administered for 11 days after 8 days of tumor implantation; format: functional; settings: read-out: TGI; method in brief: as §3
KARPAS-299 [28] = test: Antitumor activity against human KARPAS299 xenografted in SCID mouse assessed as tumor growth inhibition at 6 mg/kg, po administered for 11 days after 8 days of tumor implantation; format: functional; settings: read-out: TGI; method in brief: as §3

Vascular endothelial growth factor receptor 2, sequence (P35968 whole entry): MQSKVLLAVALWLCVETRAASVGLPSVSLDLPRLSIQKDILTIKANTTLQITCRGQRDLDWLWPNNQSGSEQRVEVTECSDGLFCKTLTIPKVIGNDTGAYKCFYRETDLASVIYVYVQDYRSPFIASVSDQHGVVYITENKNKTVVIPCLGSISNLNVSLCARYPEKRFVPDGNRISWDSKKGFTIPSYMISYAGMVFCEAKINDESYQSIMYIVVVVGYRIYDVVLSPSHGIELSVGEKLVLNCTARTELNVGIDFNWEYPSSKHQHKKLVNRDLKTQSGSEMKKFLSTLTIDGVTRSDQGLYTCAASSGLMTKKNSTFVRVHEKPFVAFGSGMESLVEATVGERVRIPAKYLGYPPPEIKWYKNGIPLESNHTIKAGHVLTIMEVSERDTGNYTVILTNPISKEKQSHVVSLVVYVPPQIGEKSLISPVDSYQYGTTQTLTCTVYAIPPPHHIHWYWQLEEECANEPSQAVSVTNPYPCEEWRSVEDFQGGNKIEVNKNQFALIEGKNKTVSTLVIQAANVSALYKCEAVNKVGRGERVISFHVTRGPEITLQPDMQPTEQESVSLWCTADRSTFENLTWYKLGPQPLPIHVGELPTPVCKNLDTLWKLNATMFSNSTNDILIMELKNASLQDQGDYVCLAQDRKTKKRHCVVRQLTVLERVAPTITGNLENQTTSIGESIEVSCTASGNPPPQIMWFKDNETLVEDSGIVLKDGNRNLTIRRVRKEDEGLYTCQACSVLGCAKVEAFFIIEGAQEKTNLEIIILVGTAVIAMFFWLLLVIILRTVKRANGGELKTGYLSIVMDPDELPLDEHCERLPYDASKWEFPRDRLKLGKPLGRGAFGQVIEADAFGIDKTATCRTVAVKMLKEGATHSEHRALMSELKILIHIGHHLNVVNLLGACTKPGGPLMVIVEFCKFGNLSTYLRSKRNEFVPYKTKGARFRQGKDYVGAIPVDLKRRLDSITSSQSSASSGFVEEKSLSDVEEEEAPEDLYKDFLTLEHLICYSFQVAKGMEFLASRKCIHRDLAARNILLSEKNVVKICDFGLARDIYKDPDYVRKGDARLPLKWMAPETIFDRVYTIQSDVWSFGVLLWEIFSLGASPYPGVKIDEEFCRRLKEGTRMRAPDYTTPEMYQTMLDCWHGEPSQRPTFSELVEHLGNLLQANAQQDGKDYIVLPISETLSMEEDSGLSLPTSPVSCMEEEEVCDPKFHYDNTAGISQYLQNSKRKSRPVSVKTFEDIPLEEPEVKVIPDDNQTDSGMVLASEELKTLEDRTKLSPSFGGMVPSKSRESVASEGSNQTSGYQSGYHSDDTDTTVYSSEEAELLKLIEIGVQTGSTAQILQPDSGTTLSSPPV

- IC50 [1]: > 5000 nM
- IC50 (KARPAS-299 [2]): 544 nM
- IC50 [3]: > 5 µM
- microsomal CLint at 1 µM [4]: 44.7 µL/min/mg
- microsomal CLint at 1 µM [5]: 17.8 µL/min/mg
- IC50 [6]: > 5000 nM
SMILES: CC1(C)c2cc(N3CCN(C4COC4)CC3)c(CCC3CCCC3)cc2C(=O)c2c1[nH]c1cc(C#N)ccc21

- IC50 [1]: > 5000 nM
- IC50 (KARPAS-299 [2]): 25.3 nM
- IC50 [7]: 15.1 nM
- IC50 [3]: > 5 µM
- microsomal CLint at 1 µM [4]: 4.7 µL/min/mg
- microsomal CLint at 1 µM [5]: 19.4 µL/min/mg
- IC50 [6]: > 5000 nM
SMILES: CCCc1cc2c(cc1N1CCN(C3COC3)CC1)C(C)(C)c1[nH]c3cc(C#N)ccc3c1C2=O

- IC50 [1]: 137 nM
- IC50 [3]: > 5 µM
- IC50 [6]: 83.9 nM
SMILES: CC1(C)c2cc(N3CCN(C4COC4)CC3)ccc2C(=O)c2c1[nH]c1cc(C#N)ccc21

- IC50 [1]: > 5000 nM
- IC50 (KARPAS-299 [2]): 118 nM
- IC50 [7]: 66.4 nM
- IC50 [3]: > 5 µM
- microsomal CLint at 1 µM [4]: 4.1 µL/min/mg
- microsomal CLint at 1 µM [5]: 17.4 µL/min/mg
- IC50 [6]: > 5000 nM
SMILES: CC(C)c1cc2c(cc1N1CCN(C3COC3)CC1)C(C)(C)c1[nH]c3cc(C#N)ccc3c1C2=O

- IC50 [1]: > 5000 nM
- IC50 [8]: > 50 µM
- half-life [9]: 318 min
- AUC [11]: 3270 ng·h/mL
- Cmax [12]: 327 ng/mL
- IC50 (KARPAS-299 [2]): 12.8 nM
- IC50 [13]: > 50 µM
- IC50 [14]: > 50 µM
- Vd [15]: 0.296 L/kg
- IC50 [3]: > 5 µM
- IC50 [16]: > 50 µM
- IC50 [17]: > 50 µM
- microsomal CLint at 1 µM [4]: 4.5 µL/min/mg
- microsomal CLint at 1 µM [5]: 17 µL/min/mg
- IC50 [18]: > 50 µM
- IC50 [20]: > 50 µM
- IC50 [21]: > 50 µM
- clearance [22]: 0.73 mL/min/kg
- half-life [23]: 375 min
- IC50 (Aurora kinase A): > 50 µM
- IC50 [24]: > 50 µM
- IC50 [25]: > 50 µM
- IC50 [6]: > 5000 nM
- bioavailability [26]: 28.2%
- IC50 (Insulin receptor): 460 nM
SMILES: CCc1cc2c(cc1N1CCN(C3COC3)CC1)C(C)(C)c1[nH]c3cc(C#N)ccc3c1C2=O
- Activity (KARPAS-299 [10]): Dose-dependent effect
- inhibition in vivo at 2 mg/kg (KARPAS-299 [19]): 49%
- inhibition in vivo at 20 mg/kg (KARPAS-299 [27]): 119%
- inhibition in vivo at 6 mg/kg (KARPAS-299 [28]): 103%

- IC50 [1]: 60.8 nM
- IC50 (KARPAS-299 [2]): 14.8 nM
- IC50 [7]: 10.6 nM
- IC50 [3]: > 5 µM
- microsomal CLint at 1 µM [4]: 7 µL/min/mg
- microsomal CLint at 1 µM [5]: 22.6 µL/min/mg
- IC50 [6]: 49.8 nM
SMILES: Cc1cc2c(cc1N1CCN(C3COC3)CC1)C(C)(C)c1[nH]c3cc(C#N)ccc3c1C2=O

- IC50 [1]: 455 nM
- IC50 [7]: 2.7 nM
- IC50 [3]: > 5 µM
- microsomal CLint at 1 µM [4]: 2.1 µL/min/mg
- microsomal CLint at 1 µM [5]: 18.9 µL/min/mg
- IC50 [6]: 2420 nM
SMILES: C#Cc1cc2c(cc1N1CCN(C3COC3)CC1)C(C)(C)c1[nH]c3cc(C#N)ccc3c1C2=O
